Reference: ChEMBL document CHEMBL4038284, “Synthesis of novel quinoline-based 4,5-dihydro-1H-pyrazoles as potential anticancer, antifungal, antibacterial and antiprotozoal agents” (Eur J Med Chem, 2017)
Converted amounts (≈) assume the structure as drawn.

What was measured:
Plasmodium falciparum = assay: Antiplasmodial activity against chloroquine-sensitive Plasmodium falciparum 3D7 assessed as reduction in parasitic LDH activity after 48 hrs by Malstat reagent based […] method; assay type: functional; settings: 3D7, 48 h
In short: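 Unsynchronized P. falciparum 3D7 at 0.5% parasitemia and 1% hematocrit in RPMI with 3% Albumax II. Exposed to 100, 25, 6.25 and 1.56 µg/mL for 48 h at 37 °C under 90% N2/5% CO2/5% O2. After three freeze-thaw cycles, LDH measured with Malstat and NBT/PES, 1 h in the dark, read at 650 nm. IC50 by Probit; triplicate, ≥2 experiments.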

Klebsiella pneumoniae [1] = assay: Antibacterial activity against carbapenemase positive Klebsiella pneumoniae BAA 1705 after 24 hrs by resazurin dye based microdilution assay; assay type: functional; settings: BAA 1705, 24 h
In short: (§1)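 MIC taken as the lowest concentration giving visible inhibition and/or by resazurin (1 mg/mL). Gentamicin was the control. Run in duplicate, repeated at least three times.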

Candida albicans [2] = assay: Growth inhibition of Candida albicans ATCC 10231 at 125 ug/ml incubated for 48 hrs under dark condition by broth microdilution method relative to control; assay type: functional; settings: ATCC 10231, 48 h, read-out: GI
In short: (§2)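 CLSI M27-A3 broth microdilution in RPMI-1640, DMSO ≤1%. Inoculum 1-5 × 10^3 CFU/mL. Incubated 48 h at 30 °C, dark. % inhibition = 100 − (OD405 test − sterility control)/(OD405 growth control − sterility control), with growth and sterility control wells. Triplicate.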

Klebsiella pneumoniae [3] = assay: Antibacterial activity against ESBL positive Klebsiella pneumoniae ATCC 700603 after 24 hrs by resazurin dye based microdilution assay; assay type: functional; settings: Klebsiella pneumoniae, 700603, 24 h; in short: as §1
Leishmania panamensis = assay: Antileshmanial activity against EpiR/GFP fused Leishmania panamensis MHOM/CO/87/UA140 intracellular amastigotes infected in human […] cells after 72 hrs by flow cytometric method; assay type: functional, cell-based; settings: MHOM/CO/87/UA140, 72 h
In short: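 PMA-treated U-937 cells (3 × 10^5 cells/mL) infected with stationary-phase GFP L. panamensis promastigotes (15:1), 3 h at 34 °C, then washed. After 24 h, compounds added at 50, 12.5, 3.125 and 0.78 µg/mL for 72 h at 37 °C. EC50 by Probit; triplicate, two experiments.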

Staphylococcus aureus [4] = assay: Antibacterial activity against vancomycin-intermediate Staphylococcus aureus after 24 hrs by resazurin dye based microdilution assay; assay type: functional; in short: as §1
Candida albicans [5] = assay: Antifungal activity against Candida albicans ATCC 10231 incubated for 48 hrs under dark condition by broth microdilution method; assay type: functional; settings: ATCC 10231, 48 h
In short: (§3)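 CLSI M27-A3 broth microdilution in RPMI-1640, DMSO ≤1%, compounds at 250-0.98 µg/mL final. Inoculum 1-5 × 10^3 CFU/mL. Incubated 48 h at 30 °C in a moist dark chamber, read at OD405. MIC80 and MIC50 taken from % inhibition dose-response curves (mean ± SEM, triplicate). Amphotericin B was the positive control.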

Candida albicans [6] = assay: Growth inhibition of Candida albicans ATCC 10231 at 15.62 ug/ml incubated for 48 hrs under dark condition by broth microdilution method relative to control; assay type: functional; settings: ATCC 10231, 48 h, read-out: GI; in short: as §2
Cryptococcus neoformans [7] = assay: Antifungal activity against Cryptococcus neoformans ATCC 32264 incubated for 48 hrs under dark condition by broth microdilution method; assay type: functional; settings: ATCC 32264, 48 h; in short: as §3
Cryptococcus neoformans [8] = assay: Growth inhibition of Cryptococcus neoformans ATCC 32264 at 250 ug/ml incubated for 48 hrs under dark condition by broth microdilution method relative to control; assay type: functional; settings: ATCC 32264, 48 h, read-out: GI; in short: as §2
Cryptococcus neoformans [9] = assay: Growth inhibition of Cryptococcus neoformans ATCC 32264 at 62.5 ug/ml incubated for 48 hrs under dark condition by broth microdilution method relative to control; assay type: functional; settings: ATCC 32264, 48 h, read-out: GI; in short: as §2
Candida albicans [10] = assay: Growth inhibition of Candida albicans ATCC 10231 at 62.5 ug/ml incubated for 48 hrs under dark condition by broth microdilution method relative to control; assay type: functional; settings: ATCC 10231, 48 h, read-out: GI; in short: as §2
Cryptococcus neoformans [11] = assay: Growth inhibition of Cryptococcus neoformans ATCC 32264 at 31.25 ug/ml incubated for 48 hrs under dark condition by broth microdilution method relative to control; assay type: functional; settings: ATCC 32264, 48 h, read-out: GI; in short: as §2
Neisseria gonorrhoeae = assay: Antibacterial activity against beta lactamase positive Neisseria gonorrhoeae ATCC 31426 by oxidase test; assay type: functional
In short: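 Agar dilution MIC on GC agar with 1% isovitalex containing increasing compound concentrations. Plates inoculated with about 1×10^4 CFU (5 µL). MIC is the lowest concentration that inhibited growth, with growth confirmed by oxidase test. Run in duplicate, repeated at least three times.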

Staphylococcus aureus [12] = assay: Antibacterial activity against methicillin-sensitive Staphylococcus aureus ATCC 25923 after 24 hrs by resazurin dye based microdilution assay; assay type: functional; settings: ATCC 25923, 24 h; in short: as §1
Trypanosoma cruzi = assay: Antitrypanosomal activity against Trypanosoma cruzi Tulahuen intracellular amastigote harboring LacZ infected in human U937 cells after 72 hrs by CPRG/Nonidet reagent based spectrophotometric method; assay type: functional, cell-based; settings: U-937, 72 h
In short: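 U-937 cells at 2.5 × 10^5 cells/mL in RPMI-1640 with 10% serum and 0.1 µg/mL PMA were infected with β-galactosidase-transfected Tulahuen epimastigotes at 5 parasites per cell. Infected cells were exposed to 50, 12.5, 3.125 and 0.78 µg/mL for 72 h. CPRG (100 uM) and 0.1% Nonidet P-40 were added for 3 h, read at 570 nm. EC50 by Probit. Triplicate, at least two experiments; benznidazole as reference.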

Candida albicans [13] = assay: Growth inhibition of Candida albicans ATCC 10231 at 250 ug/ml incubated for 48 hrs under dark condition by broth microdilution method relative to control; assay type: functional; settings: ATCC 10231, 48 h, read-out: GI; in short: as §2
Candida albicans [14] = assay: Growth inhibition of Candida albicans ATCC 10231 at 31.25 ug/ml incubated for 48 hrs under dark condition by broth microdilution method relative to control; assay type: functional; settings: ATCC 10231, 48 h, read-out: GI; in short: as §2
Cryptococcus neoformans [15] = assay: Growth inhibition of Cryptococcus neoformans ATCC 32264 at 15.62 ug/ml incubated for 48 hrs under dark condition by broth microdilution method relative to control; assay type: functional; settings: ATCC 32264, 48 h, read-out: GI; in short: as §2
Candida albicans [16] = assay: Growth inhibition of Candida albicans ATCC 10231 at 3.4 ug/ml incubated for 48 hrs under dark condition by broth microdilution method relative to control; assay type: functional; settings: ATCC 10231, 48 h, read-out: GI
Cryptococcus neoformans [17] = assay: Growth inhibition of Cryptococcus neoformans ATCC 32264 at 3.4 ug/ml incubated for 48 hrs under dark condition by broth microdilution method relative to control; assay type: functional; settings: ATCC 32264, 48 h, read-out: GI
Candida albicans [18] = assay: Growth inhibition of Candida albicans ATCC 10231 at 7.8 ug/ml incubated for 48 hrs under dark condition by broth microdilution method relative to control; assay type: functional; settings: ATCC 10231, 48 h, read-out: GI; in short: as §2
Cryptococcus neoformans [19] = assay: Growth inhibition of Cryptococcus neoformans ATCC 32264 at 7.8 ug/ml incubated for 48 hrs under dark condition by broth microdilution method relative to control; assay type: functional; settings: ATCC 32264, 48 h, read-out: GI; in short: as §2
Cryptococcus neoformans [20] = assay: Growth inhibition of Cryptococcus neoformans ATCC 32264 at 125 ug/ml incubated for 48 hrs under dark condition by broth microdilution method relative to control; assay type: functional; settings: ATCC 32264, 48 h, read-out: GI; in short: as §2
U-937 = assay: Cytotoxicity against human U937 cells after 72 hrs by MTT assay; assay type: cell-based; settings: u-937, 72 h
In short: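 Exponentially growing U-937 at 1 × 10^5 cells/mL in RPMI-1640 with 10% FBS were exposed to 200, 50, 12.5 and 3.125 µg/mL for 72 h at 37 °C, 5% CO2. MTT for 3 h, stopped with isopropanol/SDS, formazan read at 570 nm, blank-corrected. LC50 by Probit from % viability against untreated cells. Triplicate, at least two independent experiments.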

Staphylococcus aureus [21] = assay: Antibacterial activity against methicillin-resistant Staphylococcus aureus ATCC 43300 after 24 hrs by resazurin dye based microdilution assay; assay type: functional; settings: ATCC 43300, 24 h
In short: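 Broth microdilution in Mueller Hinton broth, inoculum 5 × 10^5 – 8 × 10^5. Compound stocks diluted in MHB with 5% DMSO and 0.1% Tween 80. Incubation 24 h at 35-37 °C. MIC is the lowest concentration with visible growth inhibition and/or by resazurin (1 mg/mL) read-out. Gentamicin as control. Run in duplicate, replicated at least three times.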

Pseudomonas aeruginosa = assay: Antibacterial activity against Pseudomonas aeruginosa ATCC 27853 after 24 hrs by resazurin dye based microdilution assay; assay type: functional; settings: ATCC 27853, 24 h; in short: as §1
Escherichia coli = assay: Antibacterial activity against Escherichia coli ATCC 25922 after 24 hrs by resazurin dye based microdilution assay; assay type: functional; settings: ATCC 25922, 24 h; in short: as §1

| SMILES | EC50 (Plasmodium falciparum) [µg/mL] | MIC (Klebsiella pneumoniae [1]) [µg/mL] | inhibition of growth at 125 µg/mL (Candida albicans [2]) [%] | MIC (Klebsiella pneumoniae [3]) [µg/mL] | EC50 (Leishmania panamensis) [µg/mL] | MIC (Staphylococcus aureus [4]) [µg/mL] | MIC50 (Candida albicans [5]) [µg/mL] | MIC80 (Candida albicans [5]) [µg/mL] | inhibition of growth at 15.62 µg/mL (Candida albicans [6]) [%] | MIC50 (Cryptococcus neoformans [7]) [µg/mL] | MIC80 (Cryptococcus neoformans [7]) [µg/mL] | inhibition of growth at 250 µg/mL (Cryptococcus neoformans [8]) [%] | inhibition of growth at 62.5 µg/mL (Cryptococcus neoformans [9]) [%] | inhibition of growth at 62.5 µg/mL (Candida albicans [10]) [%] | inhibition of growth at 31.25 µg/mL (Cryptococcus neoformans [11]) [%] | MIC (Neisseria gonorrhoeae) [µg/mL] | MIC (Staphylococcus aureus [12]) [µg/mL] | EC50 (Trypanosoma cruzi) [µg/mL] | inhibition of growth at 250 µg/mL (Candida albicans [13]) [%] | inhibition of growth at 31.25 µg/mL (Candida albicans [14]) [%] | other results |
| --- | --- | --- | --- | --- | --- | --- | --- | --- | --- | --- | --- | --- | --- | --- | --- | --- | --- | --- | --- | --- | --- |
| Clc1ccc(N2N=C(c3ccccc3)CC2c2cccc(Nc3ccnc4cc(Cl)ccc34)c2)cc1 (stereo not given) | 10.3 (≈ 20.1 µM) | > 1000 | 18.9 | > 1000 | 15.7 (≈ 30.8 µM) | > 1000 | ≥ 250 | ≥ 250 | 8.78 | 250 (≈ 491 µM) | ≥ 250 | 61 | 13.8 | 10.9 | 5.92 | > 1000 | > 1000 | 15.1 (≈ 29.7 µM) | 26.9 | 10.5 | inhibition of growth at 15.62 µg/mL (Cryptococcus neoformans [15]): 0%; inhibition of growth at 3.4 µg/mL (Candida albicans [16]): 2.71%; inhibition of growth at 3.4 µg/mL (Cryptococcus neoformans [17]): 0%; inhibition of growth at 7.8 µg/mL (Candida albicans [18]): 4.82%; inhibition of growth at 7.8 µg/mL (Cryptococcus neoformans [19]): 0%; inhibition of growth at 125 µg/mL (Cryptococcus neoformans [20]): 46%; LC50 (U-937): > 200 µg/mL; MIC (Staphylococcus aureus [21]): > 1000 µg/mL; MIC (Pseudomonas aeruginosa): > 1000 µg/mL; MIC (Escherichia coli): > 1000 µg/mL |
| O=CN1N=C(c2ccccc2)CC1c1cccc(Nc2ccnc3cc(Cl)ccc23)c1 (stereo not given) | 17.7 (≈ 41.4 µM) | > 1000 | 16.9 | > 1000 | 1.72 (≈ 4.03 µM) | > 1000 | ≥ 250 | ≥ 250 | 4.31 | 250 (≈ 586 µM) | ≥ 250 | 54.1 | 34.4 | 10.1 | 29.7 | > 1000 | > 1000 | > 0.6 | 29.9 | 8.44 | inhibition of growth at 15.62 µg/mL (Cryptococcus neoformans [15]): 20.7%; inhibition of growth at 3.4 µg/mL (Candida albicans [16]): 2.19%; inhibition of growth at 3.4 µg/mL (Cryptococcus neoformans [17]): 7.63%; inhibition of growth at 7.8 µg/mL (Candida albicans [18]): 4.3%; inhibition of growth at 7.8 µg/mL (Cryptococcus neoformans [19]): 11.2%; inhibition of growth at 125 µg/mL (Cryptococcus neoformans [20]): 47.2%; LC50 (U-937): 1.3 µg/mL (≈ 3.05 µM); MIC (Staphylococcus aureus [21]): > 1000 µg/mL; MIC (Pseudomonas aeruginosa): > 1000 µg/mL; MIC (Escherichia coli): > 1000 µg/mL |
